# ChEMBL document CHEMBL1131146, “4-Alkynylphenyl imidazolylpropyl ethers as selective histamine H3-receptor antagonists with high oral central nervous system activity” (J Med Chem, 1998)
# What was measured:
# Histamine H3 receptor = Histamine H3 receptor (Rattus norvegicus, UniProt Q9QYN8); assay: (§1) In vitro antagonist potency at Histamine H3 receptor measured as K+-evoked [3H]histamine release from synaptosomes of rat cerebral cortex.; assay type: functional, subcellular, Brain
# Method in brief: (§2)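 Rat cerebral cortex synaptosomes; [³H]histamine release evoked by K⁺ depolarization; antagonist activity measured at least in triplicate, per Garbarg et al.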
# [1] = target: Histamine H3 receptor (Mus musculus) (UniProt P58406); assay: In vivo antagonist activity at Histamine H3 receptor was screened by measuring the effect on brain histamine turnover after oral application to mice.; assay type: functional, organism-based
# Histamine H3 receptor (Mus musculus), sequence (P58406 whole entry): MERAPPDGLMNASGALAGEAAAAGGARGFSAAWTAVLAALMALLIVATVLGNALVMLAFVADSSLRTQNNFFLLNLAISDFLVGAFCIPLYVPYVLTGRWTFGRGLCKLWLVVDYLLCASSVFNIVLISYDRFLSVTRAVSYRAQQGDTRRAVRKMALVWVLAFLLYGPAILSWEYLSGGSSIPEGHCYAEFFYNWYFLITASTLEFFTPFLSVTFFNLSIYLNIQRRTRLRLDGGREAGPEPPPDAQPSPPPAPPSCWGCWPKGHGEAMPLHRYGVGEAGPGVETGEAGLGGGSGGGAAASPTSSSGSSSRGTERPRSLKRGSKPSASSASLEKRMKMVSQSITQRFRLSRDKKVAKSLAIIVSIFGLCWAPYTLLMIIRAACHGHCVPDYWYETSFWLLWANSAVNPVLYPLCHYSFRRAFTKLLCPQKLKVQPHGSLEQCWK
# Method in brief: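 Swiss mice dosed orally; in vivo H3 antagonist activity tested at least in triplicate, per Garbarg et al.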
# [2] = target: Histamine H3 receptor (Rattus norvegicus) (UniProt Q9QYN8); assay: as §1; assay type: functional, subcellular; details: Brain; method in brief: as §2
# Histamine H3 receptor (Rattus norvegicus), sequence (Q9QYN8 whole entry): as the sequence (P58406 whole entry) above, with A15T, T286A, G290A, H387R, V389I counted along it
# [3] = target: Histamine H1 receptor (Cavia porcellus) (UniProt P31389); assay: Compound was tested in vitro for its Histamine H1 receptor activity on guinea pig ileum.; assay type: functional, tissue-based
# Histamine H1 receptor (Cavia porcellus), sequence (P31389 whole entry): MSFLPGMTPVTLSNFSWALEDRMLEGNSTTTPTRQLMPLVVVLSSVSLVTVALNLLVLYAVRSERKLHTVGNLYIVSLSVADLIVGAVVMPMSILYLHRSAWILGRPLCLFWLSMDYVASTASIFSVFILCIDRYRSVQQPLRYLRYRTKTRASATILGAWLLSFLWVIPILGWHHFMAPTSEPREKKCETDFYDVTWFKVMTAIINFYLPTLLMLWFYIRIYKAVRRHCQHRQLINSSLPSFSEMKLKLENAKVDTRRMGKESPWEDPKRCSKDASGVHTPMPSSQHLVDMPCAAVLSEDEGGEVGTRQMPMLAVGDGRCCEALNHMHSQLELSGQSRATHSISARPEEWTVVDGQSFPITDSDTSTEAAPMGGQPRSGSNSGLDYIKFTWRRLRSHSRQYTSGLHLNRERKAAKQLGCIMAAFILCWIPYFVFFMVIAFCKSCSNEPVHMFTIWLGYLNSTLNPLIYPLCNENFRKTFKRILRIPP
# [4] = target: Histamine H2 receptor (Cavia porcellus) (UniProt P47747); assay: Compound was tested in vitro for its Histamine H2 receptor activity on guinea pig atrium.; assay type: functional, tissue-based; details: Cardiac atrium
# Histamine H2 receptor (Cavia porcellus), sequence (P47747 whole entry): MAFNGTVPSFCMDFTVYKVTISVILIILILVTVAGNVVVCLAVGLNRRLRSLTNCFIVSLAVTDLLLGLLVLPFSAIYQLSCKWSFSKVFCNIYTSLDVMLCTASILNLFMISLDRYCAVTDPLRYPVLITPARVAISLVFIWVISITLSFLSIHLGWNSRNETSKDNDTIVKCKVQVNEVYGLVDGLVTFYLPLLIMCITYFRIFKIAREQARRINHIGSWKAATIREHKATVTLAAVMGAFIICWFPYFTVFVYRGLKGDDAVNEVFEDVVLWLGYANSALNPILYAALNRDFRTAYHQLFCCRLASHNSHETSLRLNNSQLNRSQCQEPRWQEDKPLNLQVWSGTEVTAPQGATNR
# [5] = target: Histamine H1 receptor (Cavia porcellus) (UniProt P31389); assay: Compound was tested in vitro for its Histamine H1 receptor activity on guinea pig ileum; assay type: functional, tissue-based
# Histamine H3 receptor, sequence (Q9QYN8 whole entry): as the sequence (P58406 whole entry) above, with A15T, T286A, G290A, H387R, V389I counted along it
Structure (SMILES),Ki (Histamine H3 receptor) [nM],ED50 [1] [mg/kg],-Log K [2],-Log K [3],-Log K [4],-Log K [5]
C#Cc1ccc(OCCCc2cnc[nH]2)cc1,2.3,–,–,–,–,–
CC(C)(C)C#Cc1ccc(OCCCc2c[nH]cn2)cc1,–,2.2,6.9,< 5.6,< 4.6,–
C#Cc1ccc(OCCCc2c[nH]cn2)cc1,–,0.12,8.6,–,< 4.8,< 5.5
CC(C)(C)C#Cc1ccc(OCCCc2cnc[nH]2)cc1,123,–,–,–,–,–
CCCC#Cc1ccc(OCCCc2cnc[nH]2)cc1,140,–,–,–,–,–
CCCC#Cc1ccc(OCCCc2c[nH]cn2)cc1,–,2.2,6.9,< 5.9,< 4.7,–
C[Si](C)(C)C#Cc1ccc(OCCCc2c[nH]cn2)cc1,36,1.1,7.4,–,< 4.6,< 5
CC#Cc1ccc(OCCCc2c[nH]cn2)cc1,7.5,1.3,8.1,< 5,< 4.7,–
